Experimental data pooled from the literature.
Lines come from different studies, so protocols differ.
Observed: cell growth or viability

Structure (SMILES) | cell line | test | setting | quantity | result
CC1(C)C[C@H]2[C@H]1CC[C@]1(C)CCC[C@@]2(n2cc(C(=O)O)nn2)C1 | HT-29 | CCK-8 | 10 µM | inhibition | < 50%
O=c1c2cc(Cl)ccc2nc(-c2ccccc2)n1N=Cc1ccc(Cl)cc1Cl | LLC-PK1 | MTT | 72 h | IC50 | 264 µM
CCC(=O)NCc1ccc(-c2cnc(C3CN(C(=O)c4ccc(NC(=O)[C@@H]5CC(C)(C)CN5)s4)C3)s2)c2ccccc12 | IMR-90 | SRB | 7 days | GI50 | > 10 µM
CC1(C)C[C@H]2[C@H]1CC[C@]1(C)CCC[C@@]2(n2cc(C(=O)NCCN)nn2)C1 | HT-29 | CCK-8 | 10 µM | inhibition | 53.4%
O=c1c2cc(Cl)ccc2nc(-c2ccccc2)n1N=Cc1ccc2c(c1)OCO2 | LLC-PK1 | MTT | 72 h | IC50 | 60.2 µM
C=C(NC(=O)C(=C)NC(=O)c1csc(C2=N[C@@H]3c4csc(n4)[C@H]4NC(=O)c5csc(n5)[C@H]([C@](C)(O)[C@@H](C)O)NC(=O)[C@H]5CSC(=N5)/C(=C/C)NC(=O)[C@H]([C@@H](C)O)NC(=O)c5csc(n5)[C@]3(CC2)NC(=O)[C@H](C)NC(=O)C(=C)NC(=O)[C@H](C)NC(=O)[C@H]([C@@H](C)CC)N[C@@H]2C=Cc3c([C@H](C)O)cc(nc3[C@H]2O)C(=O)O[C@@H]4C)n1)C(N)=O | SQ20B |  |  | EC50 | 0.7 µM
CC1(C)C[C@H]2[C@H]1CC[C@]1(C)CCC[C@@]2(n2cc(C(=O)Nc3ccc(Cl)cc3)nn2)C1 | HT-29 | CCK-8 | 50 µM | inhibition | 16.8%
Cc1nc(Nc2ncc(C(=O)Nc3c(C)cccc3Cl)s2)cc(N2CC[C@H](O)C2)n1 | OCI-Ly7 | ATP luminescence | 10 µM, 72 h | inhibition | 57%
O=c1c2cc(Cl)ccc2nc(-c2ccccc2)n1N=Cc1cccnc1 | LLC-PK1 | MTT | 72 h | IC50 | 326 µM
